Converted amounts (≈) assume the structure as drawn. The source made the active and inactive calls. No cut-off for these calls is given here.
How the values were obtained:
Plasmodium falciparum [1] = test: Antimicrobial activity against Plasmodium falciparum D6 by microdilution method; format: functional, organism-based
Mus musculus = organism: Mus musculus; test: Metabolic stability in mouse liver microsome by LC-MS/MS method; details: liver microsomes
Plasmodium falciparum [2] = test: Antimicrobial activity against Plasmodium falciparum W2 by microdilution method; format: functional, organism-based
Plasmodium berghei [3] = test: Antiplasmodial activity against Plasmodium berghei sporozoites infected in orally dosed mouse administered for three consecutive days one day before infection; format: functional; details: po, 24 h, read-out: MED
Summary of the method: (§1)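 Mice were inoculated with P. berghei sporozoites. For oral dosing, compounds were ground and suspended in hydroxyethylcellulose plus Tween 80; for sc dosing, they were suspended in peanut oil. Doses were given once daily on three consecutive days: the day before, 4 h before, and the day after inoculation. Several dose levels were used, up to 320 mg/kg/day. Cure was scored.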

Homo sapiens = organism: Homo sapiens; test: Metabolic stability in human liver microsome by LC-MS/MS method; details: liver microsomes
[4] = Toxicity in Plasmodium berghei sporozoites infected orally dosed mouse administered for three consecutive days one day before infection; format: organism-based; details: in vivo, po
Summary of the method: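 Mice received P. berghei sporozoites. Each compound was ground and suspended in hydroxyethylcellulose plus Tween 80, then given orally at several dose levels up to 320 mg/kg/day. Dosing was once daily for three consecutive days: the day before, 4 h before, and the day after sporozoite inoculation.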

Plasmodium falciparum [5] = test: Antimicrobial activity against Plasmodium falciparum TM91C235 by microdilution method; format: functional, organism-based
Plasmodium berghei [6] = test: Antiplasmodial activity against Plasmodium berghei sporozoites infected in orally dosed mouse assessed as cure from infection 160 mg/kg/day, po administered for three consecutive days before infection measured after at day 31; format: functional, organism-based; summary of the method: as §1
Plasmodium cynomolgi [7] = test: Antiplasmodial activity against Plasmodium cynomolgi sporozoites infected in Rhesus monkey assessed as delay in detection of parasites in blood at 1.78 mg/kg/day, po administered for three consecutive days before infection; format: functional
Plasmodium cynomolgi [8] = test: Antiplasmodial activity against Plasmodium cynomolgi sporozoites infected in Rhesus monkey assessed as duration for detection of parasites in blood at 1.78 mg/kg/day, po administered for three consecutive days before infection (reference value: 8 days); format: functional
Plasmodium cynomolgi [9] = test: Antiplasmodial activity against Plasmodium cynomolgi sporozoites infected in Rhesus monkey assessed as duration for detection of parasites in blood at 30 mg/kg/day, im administered for three consecutive days before infection (reference value: 8 days); format: functional; details: route intramuscular
Plasmodium cynomolgi [10] = test: Antiplasmodial activity against Plasmodium cynomolgi sporozoites infected in Rhesus monkey assessed as delay in detection of parasites in blood at 30 mg/kg/day, im administered for three consecutive days before infection; format: functional; details: route intramuscular
[11] = Plasmodium falciparum, D6, read-out: IC50
[12] = Plasmodium falciparum, W2, read-out: IC50
[13] = Plasmodium falciparum, TM91C235, read-out: IC50

CC(C)N1C(=O)C(=O)N=C1/N=C(\NCc1ccccc1)Nc1ccc(Cl)c(Cl)c1
IC50 (Plasmodium falciparum [1]): 2.36 µg/mL (≈ 5.46 µM)
IC50 (Plasmodium falciparum [1]; [11]): 2.36 µg/mL (≈ 5.46 µM)
half-life (Mus musculus): > 1 h
IC50 (Plasmodium falciparum [2]): 1.3 µg/mL (≈ 3.01 µM)
IC50 (Plasmodium falciparum [2]; [12]): 1.3 µg/mL (≈ 3.01 µM)
minimal effective dose (Plasmodium berghei [3]): > 320 mg/kg/day
half-life (Homo sapiens): > 1 h
MTD at 3 days [4]: ≥ 320 mg/kg/day
IC50 (Plasmodium falciparum [5]; [13]): > 5 µg/mL

CCN/C(=N\C1=NC(=O)C(=O)N1C(C)C)Nc1ccc(Cl)c(Cl)c1
IC50 (Plasmodium falciparum [1]; [11]): > 5 µg/mL
half-life (Mus musculus): > 1 h
IC50 (Plasmodium falciparum [2]): 1.67 µg/mL (≈ 4.51 µM)
IC50 (Plasmodium falciparum [2]; [12]): 1.67 µg/mL (≈ 4.51 µM)
minimal effective dose (Plasmodium berghei [3]): > 160 mg/kg/day
half-life (Homo sapiens): > 1 h
MTD at 3 days [4]: ≥ 160 mg/kg/day
IC50 (Plasmodium falciparum [5]; [13]): > 5 µg/mL

CON/C(=N\C1=NC(=O)C(=O)N1C(C)C)Nc1ccc(Cl)c(Cl)c1
IC50 (Plasmodium falciparum [1]; [11]): > 5 µg/mL
half-life (Mus musculus): > 1 h
Activity (Plasmodium berghei [6]): Active
IC50 (Plasmodium falciparum [2]; [12]): > 5 µg/mL
minimal effective dose (Plasmodium berghei [3]): ≥ 40 mg/kg/day
half-life (Homo sapiens): > 1 h
MTD at 3 days [4]: < 40 mg/kg/day
IC50 (Plasmodium falciparum [5]; [13]): > 5 µg/mL

COc1cc(NC(C)CCCN)c2ncccc2c1 (stereo unspecified) [PRIMAQUINE]
Time (Plasmodium cynomolgi [7]): 5 days
Time (Plasmodium cynomolgi [8]): 13 days

CC(C)N1C(=O)C(=O)N=C1/N=C(\Nc1ccccc1)Nc1ccc(Cl)c(Cl)c1
IC50 (Plasmodium falciparum [1]): 2.16 µg/mL (≈ 5.16 µM)
IC50 (Plasmodium falciparum [1]; [11]): 2.16 µg/mL (≈ 5.16 µM)
half-life (Mus musculus): > 1 h
IC50 (Plasmodium falciparum [2]): 0.88 µg/mL (≈ 2.1 µM)
IC50 (Plasmodium falciparum [2]; [12]): 0.88 µg/mL (≈ 2.1 µM)
minimal effective dose (Plasmodium berghei [3]): > 160 mg/kg/day
half-life (Homo sapiens): > 1 h
MTD at 3 days [4]: ≥ 160 mg/kg/day
IC50 (Plasmodium falciparum [5]): 2.6 µg/mL (≈ 6.22 µM)
IC50 (Plasmodium falciparum [5]; [13]): 2.6 µg/mL (≈ 6.22 µM)

CC(C)N1C(=O)C(=O)N=C1/N=C(/Nc1ccc(Cl)c(Cl)c1)NC(C)(C)C
IC50 (Plasmodium falciparum [1]): 0.72 µg/mL (≈ 1.81 µM)
IC50 (Plasmodium falciparum [1]; [11]): 0.72 µg/mL (≈ 1.81 µM)
half-life (Mus musculus): > 1 h
IC50 (Plasmodium falciparum [2]): 1.15 µg/mL (≈ 2.89 µM)
IC50 (Plasmodium falciparum [2]; [12]): 1.15 µg/mL (≈ 2.89 µM)
minimal effective dose (Plasmodium berghei [3]): > 320 mg/kg/day
half-life (Homo sapiens): > 1 h
MTD at 3 days [4]: ≥ 320 mg/kg/day
IC50 (Plasmodium falciparum [5]): 1.36 µg/mL (≈ 3.41 µM)
IC50 (Plasmodium falciparum [5]; [13]): 1.36 µg/mL (≈ 3.41 µM)

CC(C)N1C(=O)C(=O)N=C1/N=C(\NCCN(C)C)Nc1ccc(Cl)c(Cl)c1
IC50 (Plasmodium falciparum [1]; [11]): > 5 µg/mL
half-life (Mus musculus): > 1 h
IC50 (Plasmodium falciparum [2]; [12]): > 5 µg/mL
minimal effective dose (Plasmodium berghei [3]): > 160 mg/kg/day
half-life (Homo sapiens): > 1 h
MTD at 3 days [4]: ≥ 160 mg/kg/day
IC50 (Plasmodium falciparum [5]; [13]): > 5 µg/mL

CC(C)N1C(=O)C(=O)N=C1/N=C(\NCCCCN1CCCC1)Nc1ccc(Cl)c(Cl)c1
IC50 (Plasmodium falciparum [1]): 1.55 µg/mL (≈ 3.32 µM)
IC50 (Plasmodium falciparum [1]; [11]): 1.55 µg/mL (≈ 3.32 µM)
half-life (Mus musculus): > 1 h
IC50 (Plasmodium falciparum [2]): 2.3 µg/mL (≈ 4.92 µM)
IC50 (Plasmodium falciparum [2]; [12]): 2.3 µg/mL (≈ 4.92 µM)
minimal effective dose (Plasmodium berghei [3]): > 160 mg/kg/day
half-life (Homo sapiens): > 1 h
MTD at 3 days [4]: ≥ 160 mg/kg/day
IC50 (Plasmodium falciparum [5]; [13]): > 5 µg/mL

CC(C)N1C(=O)C(=O)N=C1/N=C(\NOCc1ccccc1)Nc1ccc(Cl)c(Cl)c1
IC50 (Plasmodium falciparum [1]; [11]): > 5 µg/mL
half-life (Mus musculus): 0.214 h
Time (Plasmodium cynomolgi [9]): 27 days
IC50 (Plasmodium falciparum [2]; [12]): > 5 µg/mL
minimal effective dose (Plasmodium berghei [3]): > 160 mg/kg/day
half-life (Homo sapiens): > 1 h
Time (Plasmodium cynomolgi [10]): 19 days
MTD at 3 days [4]: ≥ 160 mg/kg/day
IC50 (Plasmodium falciparum [5]; [13]): > 5 µg/mL

CCN(CC)CCN/C(=N\C1=NC(=O)C(=O)N1C(C)C)Nc1ccc(Cl)c(Cl)c1
IC50 (Plasmodium falciparum [1]; [11]): > 5 µg/mL
half-life (Mus musculus): 0.294 h
IC50 (Plasmodium falciparum [2]; [12]): > 5 µg/mL
minimal effective dose (Plasmodium berghei [3]): > 160 mg/kg/day
half-life (Homo sapiens): 0.525 h
MTD at 3 days [4]: ≥ 160 mg/kg/day
IC50 (Plasmodium falciparum [5]; [13]): > 5 µg/mL

CCCCCCN/C(=N\C1=NC(=O)C(=O)N1C(C)C)Nc1ccc(Cl)c(Cl)c1
IC50 (Plasmodium falciparum [1]): 1.35 µg/mL (≈ 3.17 µM)
IC50 (Plasmodium falciparum [1]; [11]): 1.35 µg/mL (≈ 3.17 µM)
half-life (Mus musculus): 0.131 h
IC50 (Plasmodium falciparum [2]): 2.62 µg/mL (≈ 6.15 µM)
IC50 (Plasmodium falciparum [2]; [12]): 2.62 µg/mL (≈ 6.15 µM)
minimal effective dose (Plasmodium berghei [3]): > 160 mg/kg/day
MTD at 3 days [4]: ≥ 160 mg/kg/day
IC50 (Plasmodium falciparum [5]): 2.8 µg/mL (≈ 6.57 µM)
IC50 (Plasmodium falciparum [5]; [13]): 2.8 µg/mL (≈ 6.57 µM)

CC(C)N1C(=O)C(=O)N=C1/N=C(\NCCCCCCNC(=O)OC(C)(C)C)Nc1ccc(Cl)c(Cl)c1
IC50 (Plasmodium falciparum [1]; [11]): > 5 µg/mL
half-life (Mus musculus): 0.182 h
IC50 (Plasmodium falciparum [2]): 1.46 µg/mL (≈ 2.7 µM)
IC50 (Plasmodium falciparum [2]; [12]): 1.46 µg/mL (≈ 2.7 µM)
minimal effective dose (Plasmodium berghei [3]): > 160 mg/kg/day
half-life (Homo sapiens): 0.208 h
MTD at 3 days [4]: ≥ 160 mg/kg/day
IC50 (Plasmodium falciparum [5]; [13]): > 5 µg/mL
